# “Also recorded” adds a separate entry of the source. * marks the point of attachment. pNA = O=[N+]([O-])c1ccc(N*)cc1
# Columns and labels:
# [1] = molecular target: T1, Southampton norovirus 3C protease (SV3CP) (Southampton virus, UniProt Q04544); experiment: Chromogenic pNA peptide substrate cleavage, initial rates at 405 nm; type: biochemical; settings: compared with Ac-EFQLQ-pNA or other trial substrates; pH 8.5
# In short: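 Recombinant SV3CP expressed in E. coli BL21(DE3) pLysS, self-excised from flanking sequences, purified by two cation-exchange steps. N-acetylated peptide-pNA substrates in DMSO, diluted into 100 mM Tris pH 8.5 with 5 mM β-mercaptoethanol (final substrate 0.1−3.0 mM, enzyme 0.1 mg/mL). A405 of samples read every 1 min for 10 min; initial rates gave KM, kcat and kcat/KM.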
# [2] = Solubility of the inhibitor in protein buffer; type: physicochemical; settings: 10% DMSO had to be included in the buffer
# [3] = tested on: Southampton norovirus 3C protease (SV3CP), Cys 139; experiment: X-ray structure of the SV3CP-MAPI complex; type: binding; settings: cocrystal at 1.7 Å resolution, PDB 2IPH; crystals at pH 8.5
# [4] = molecular target: T1, Southampton norovirus 3C protease (SV3CP); experiment: Mass spectrometry of the SV3CP-MAPI complex; type: binding; settings: single major protein peak at 20045 Da
# [5] = molecular target: T1, Southampton norovirus 3C protease (SV3CP); type: biochemical; settings: preincubation with millimolar concentrations of the inhibitor prior to addition of substrate; within the dead time of the experiment
# T1 sequence (Q04544 1100-1280 limits assumed): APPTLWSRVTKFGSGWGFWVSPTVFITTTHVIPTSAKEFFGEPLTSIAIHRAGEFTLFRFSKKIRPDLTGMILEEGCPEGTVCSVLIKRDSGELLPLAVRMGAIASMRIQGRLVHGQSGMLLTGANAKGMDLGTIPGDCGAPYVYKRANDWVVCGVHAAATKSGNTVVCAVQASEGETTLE
Substance,"kcat/KM, kcat and KM comparison in words [1]",solubility (in words) [2],covalent binding mode [3],binding stoichiometry [4],time to irreversible inactivation of the enzyme [5]
Ac-DEFQLQ-pNA,had a kcat which was higher than that of Ac-EFQLQ-pNA although its proportionately higher KM meant that it was a slightly inferior substrate in terms of specificity constant,,,,
Ac-EFQLQ-pNA,had the highest kcat/KM ratio; also recorded: the best substrate in terms of specificity constant (kcat/KM ratio),,,,
acetyl-Glu-Phe-Gln-Leu-Gln-X [MAPI],,essentially insoluble,the active site thiol of Cys 139 is bound covalently to the C-terminal Michael-acceptor extension of the inhibitor MAPI,one molecule of SV3CP plus one molecule of the inhibitor,< 30 s
